Tb hexokinase – T. brucei hexokinase 1 inhibition; inhibition, % at 10 µM; recombinant TbHK1, G6PDH-coupled NADH A340; hit rate 0.11% among 220,000;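 active = inhibition of 50% or more in the single-dose primary screen; inactive = inhibition below 50%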
G6PDH counter – inhibits Leuconostoc G6PDH, flagging false hits in G6PDH-based assays | hit rate 0.12% among 200,000 | inhibition, % at 5 µM | Purified L. mesenteroides G6PDH, diaphorase/resazurin coupled fluorescence, 45 min; in the data active = inhibition above about 50%
PfGluPho inh – PfG6PD (Plasmodium falciparum) enzyme inhibition. PfGluPho enzyme, NADPH resazurin-diaphorase fluorescence. inhibition, % at 20 µM. hit rate 0.78% among 350,000. AID 504690;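 active = inhibition reaching at least a set limit at 20 µM in the primary screen, cut at about 59% in these data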;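 also: 0% = DMSO wells with substrate and 100% = DMSO wells lacking glucose-6-phosphate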
HKDC1 inhibitor – blocks human hexokinase HKDC1 activity | Q2TB90 | recombinant HKDC1, G6PDH/diaphorase resazurin coupled fluorescence | inhibition, % at 20 µM | hit rate 0.16% among 340,000 | AID 493160;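 active = inhibition above about 35% when tested at 20 µM, limit read from the data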;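 also: plate controls were DMSO wells with enzyme for no effect and DMSO wells lacking enzyme for full effect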
Target sequence (Q2TB90 whole entry, looked up): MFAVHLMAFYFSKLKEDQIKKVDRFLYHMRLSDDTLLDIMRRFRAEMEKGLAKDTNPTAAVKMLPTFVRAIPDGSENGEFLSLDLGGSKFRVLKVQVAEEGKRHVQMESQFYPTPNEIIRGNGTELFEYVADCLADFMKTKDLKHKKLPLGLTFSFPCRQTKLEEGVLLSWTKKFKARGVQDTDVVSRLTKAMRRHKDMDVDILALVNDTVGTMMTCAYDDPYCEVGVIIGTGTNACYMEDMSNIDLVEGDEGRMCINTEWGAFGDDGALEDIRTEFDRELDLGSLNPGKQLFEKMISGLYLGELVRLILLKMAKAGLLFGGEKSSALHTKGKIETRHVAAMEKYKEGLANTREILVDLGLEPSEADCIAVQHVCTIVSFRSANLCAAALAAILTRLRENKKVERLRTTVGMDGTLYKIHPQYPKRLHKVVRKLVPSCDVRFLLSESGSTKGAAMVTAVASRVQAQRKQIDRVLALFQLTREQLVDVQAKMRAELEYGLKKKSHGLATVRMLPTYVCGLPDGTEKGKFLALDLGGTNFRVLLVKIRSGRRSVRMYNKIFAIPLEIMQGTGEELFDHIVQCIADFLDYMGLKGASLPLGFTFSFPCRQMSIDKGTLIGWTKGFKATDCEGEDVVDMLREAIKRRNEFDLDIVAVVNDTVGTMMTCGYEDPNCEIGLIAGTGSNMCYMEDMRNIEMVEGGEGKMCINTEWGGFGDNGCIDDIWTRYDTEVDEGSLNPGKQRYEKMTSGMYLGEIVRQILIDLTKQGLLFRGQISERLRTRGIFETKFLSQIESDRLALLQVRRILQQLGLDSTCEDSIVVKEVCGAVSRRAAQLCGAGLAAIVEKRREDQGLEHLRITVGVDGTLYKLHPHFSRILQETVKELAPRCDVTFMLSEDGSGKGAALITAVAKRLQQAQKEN
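Assay system – recombinant HKDC1 (HK5) hexokinase enzyme, produced in-house · Input – HKDC1 at 5 µg/mL · Reagent – glucose plus 1 mM ATP as hexokinase substrates · Timing – 90 min reaction incubation at room temperature, dark · Measured by – G6PDH/diaphorase-coupled fluorescence, 1 mM NADP, 100 µM resazurin, 525/613 nm · Benchmarks – DMSO-enzyme wells negative, buffer-substituted wells positive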
Diaph inh CS – inhibits diaphorase or chemically oxidizes, flagging diaphorase assay artifacts; AID 1217; hit rate 0.69% among 190,000; inhibition, % at 20 µM; diaphorase resazurin-to-resorufin fluorescence, NADH, 16 min; bacterial (C. kluyveri) enzyme, not human;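 active = primary screen inhibition at 20 µM above a set limit, cut at about 50% in these data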;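 also: plate controls were DMSO with full reaction for no effect and wells lacking NADH for full effect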
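System: Diaphorase enzyme from Clostridium kluyveri | Amount: Enzyme working solution with 0.14 U/mL diaphorase | Benchmarks: No-NADH positive control and DMSO neutral control | Signal: Fluorescence of resorufin formed from resazurin, Ex 544/Em 590 nm | Schedule: 16-min room-temperature incubation before reading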
PfGluPho conf – confirmation of Plasmodium falciparum G6PD inhibitors | shares compounds with PfGluPho inh | recombinant PfGluPho, NADPH-diaphorase-resazurin fluorescence | inhibition, % at 20 µM | hit rate 34% among 2,400;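 active = inhibition of at least 50% at 20 µM in any single replicate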;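 also: 0% = DMSO with substrate and 100% = DMSO lacking glucose-6-phosphate substrate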
Diaphorase 10uM – inhibits diaphorase or oxidizes, flagging false PfG6PD hits | shares compounds with PfGluPho inh | diaphorase-coupled resazurin reduction, fluorescence, NADPH 10 uM | inhibition, % at 20 µM | hit rate 39% among 820 | AID 504862;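 active = average inhibition reaching 50% or more with the compound at 20 µM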;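 also: resorufin red fluorescence formed as diaphorase reduces resazurin using NADPH; 0% = DMSO with enzyme and 100% = DMSO without enzyme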
Diaphorase 30uM – counter-screen for P. falciparum G6PD inhibitors: diaphorase inhibitors, oxidizers | shares compounds with PfGluPho inh | Diaphorase/resazurin coupled assay, resorufin fluorescence, 30 uM NADPH | inhibition, % at 20 µM | hit rate 29% among 820;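 active = inhibition averaging 50% or more, tested at 20 µM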;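 also: 0% = DMSO with enzyme and 100% = DMSO wells lacking diaphorase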
* hit, by the source's call. An excerpt weighted towards active compounds, which were near 1.2% of everything screened.

`CCOc1ccc(-n2c(N)c(C(=O)NCc3ccco3)sc2=S)cc1` gave Tb hexokinase -19.5, G6PDH counter 9.4, PfGluPho inh 85.4*, HKDC1 inhibitor -1.6, Diaph inh CS 17.2 and PfGluPho conf 30.6.
For COc1cc(C(=O)ON=C2C=C(C)C(=O)C(C)=C2)cc(OC)c1OC the results were Tb hexokinase -10.6, G6PDH counter 18.7, PfGluPho inh 80.0*, HKDC1 inhibitor -6.3, Diaph inh CS 29.8, PfGluPho conf 63.8*, Diaphorase 10uM -0.6 and Diaphorase 30uM 8.2.
For Cc1ccc(Nc2nc(-c3ccc(S(=O)(=O)N4CCOCC4)cc3)cs2)cc1 the results were Tb hexokinase -7.4, PfGluPho inh 59.0, HKDC1 inhibitor -7.8 and PfGluPho conf 41.8.
Screening S=C(NCc1ccco1)NCc1ccco1 returned PfGluPho inh 79.2*, HKDC1 inhibitor -10.6 and PfGluPho conf 38.8.
For COC(=O)c1c(NC(=O)c2ccc(C)cc2)csc1C the results were Tb hexokinase -3.5, PfGluPho inh 42.1 and HKDC1 inhibitor 0.3.
Screening CCN(CC)c1ccc(C(=C2C=CC(=[N+](CC)CC)C=C2)c2ccccc2)cc1 returned PfGluPho inh 99.8*, HKDC1 inhibitor 14.4, PfGluPho conf 68.3*, Diaphorase 10uM -3.6 and Diaphorase 30uM 5.3.
Screening N#CC1=C(N)Oc2c(O)cc3ccccc3c2C1c1ccsc1 (stereo not drawn) returned Tb hexokinase -2.5, G6PDH counter -16.7, PfGluPho inh 91.8*, HKDC1 inhibitor -2.0, Diaph inh CS 11.8, PfGluPho conf 68.9*, Diaphorase 10uM 63.8* and Diaphorase 30uM 49.8.
`CN1CCSc2ccc(C(=O)NCc3ccccc3F)cc21` gave PfGluPho inh 63.3*, HKDC1 inhibitor -4.8 and PfGluPho conf 14.4.
For N/C(=N\S(=O)(=O)c1cccs1)c1ccccc1 the results were Tb hexokinase 3.2, G6PDH counter 10.3, PfGluPho inh 9.2, HKDC1 inhibitor -5.9 and Diaph inh CS 4.2.
Screening COc1ccc(NC(=O)c2ccc(OC(F)F)cc2)cc1Cl returned Tb hexokinase 2.4, G6PDH counter -4.8, PfGluPho inh 84.5*, HKDC1 inhibitor 0.2, Diaph inh CS 19.8 and PfGluPho conf 2.0.
CCN(CC)CC(=O)c1c(N)n(Cc2ccccc2)c(=O)n(C)c1=O was read as Tb hexokinase -3.2, G6PDH counter 1.5, PfGluPho inh -11.6, HKDC1 inhibitor 1.6 and Diaph inh CS 11.5.
Screening Cc1cccn2c(=S)[nH]nc12 returned PfGluPho inh 37.7 and HKDC1 inhibitor -2.4.
For CC(C)OCCCNC(=S)Nc1ccc(S(N)(=O)=O)cc1 the results were Tb hexokinase 1.6, G6PDH counter 6.2, PfGluPho inh 60.7*, HKDC1 inhibitor -2.5, Diaph inh CS 10.8 and PfGluPho conf 43.9.
Screening CSc1nc(-c2ccco2)nn1S(=O)(=O)c1ccccc1 returned Tb hexokinase 0.4, G6PDH counter 10.1 and Diaph inh CS 22.0.
COC(=O)C1=C(C)NC(C)=C(C(=O)OC)C1C(=O)OCC(=O)NC1CCCCC1C (stereo not drawn) was read as PfGluPho inh 11.5.
For O=C(Nc1ccc(N2CCOCC2)cc1)c1ccc2ncsc2c1 the results were PfGluPho inh 66.4*, HKDC1 inhibitor -4.2 and PfGluPho conf 21.9.
For N#CC1=C2SCN(c3ccccc3)CN2C(=O)CC1c1cccs1 (stereo not drawn) the results were Tb hexokinase 1.4, G6PDH counter 25.6, PfGluPho inh 70.7*, HKDC1 inhibitor 4.6, Diaph inh CS 48.9 and PfGluPho conf 36.4.
`CC1CC2(CC(C)(C(=O)CSc3n[nH]c(-c4ccccc4Cl)n3)OC2=O)C(=O)O1` (stereo not drawn) gave Tb hexokinase 8.5, G6PDH counter 16.3, PfGluPho inh 21.0, HKDC1 inhibitor -3.0 and Diaph inh CS 7.9.
COc1ccc(S(=O)(=O)Oc2ccc3ccccc3c2)cc1 was read as Tb hexokinase 37.1, G6PDH counter -9.8, PfGluPho inh -0.5, HKDC1 inhibitor -5.5 and Diaph inh CS 19.4.
`OCCN1CCN(C(=S)c2ccc(Cl)c(Cl)c2)CC1` gave Tb hexokinase -2.7, G6PDH counter 11.5, PfGluPho inh 64.2*, HKDC1 inhibitor -3.4, Diaph inh CS 12.0, PfGluPho conf 53.3*, Diaphorase 10uM -12.6 and Diaphorase 30uM -1.4.
For O=C(NS(=O)(=O)NC1CCCCC1)C1=C(N2CCCC2)COC1=O the results were PfGluPho inh 3.3 and HKDC1 inhibitor -1.2.
Screening O=C(Nc1nc2ccccc2n1CCN1CCOCC1)c1ccc(Cl)cc1 returned Tb hexokinase -9.7, PfGluPho inh 67.9*, HKDC1 inhibitor -13.7 and PfGluPho conf 43.2.
For O=C(CCc1nc2ccccc2c(=O)[nH]1)Nc1cc(C(F)(F)F)ccc1N1CCCC1 the results were PfGluPho inh -6.1 and HKDC1 inhibitor -1.4.
For O=C(NCc1ccc2c(c1)OCO2)C1CC(=O)N(CCc2ccc(F)cc2)C1 (stereo not drawn) the results were PfGluPho inh 10.0 and HKDC1 inhibitor -5.0.
For CCOC(=O)c1ccccc1NS(=O)(=O)c1ccccc1 the results were Tb hexokinase 2.3, G6PDH counter -1.7, PfGluPho inh 79.2*, HKDC1 inhibitor -1.0, Diaph inh CS 17.5, PfGluPho conf 59.6*, Diaphorase 10uM 58.1* and Diaphorase 30uM 54.3*.
Screening COc1ccc(/C=N\NC(=S)SCN2C(=O)C3CCC(C)(C2=O)C3(C)C)cc1 (stereo not drawn) returned Tb hexokinase -16.4, PfGluPho inh 12.1 and HKDC1 inhibitor -16.6.
For CCOC(=O)c1ccccc1NS(=O)(=O)c1ccc(C)cc1 the results were Tb hexokinase -2.5, G6PDH counter 5.9, PfGluPho inh 11.2, HKDC1 inhibitor -1.3 and Diaph inh CS 17.6.
Screening N#CC1=C2SCN(Cc3ccco3)CN2C(=O)CC1c1c(F)cccc1Cl (stereo not drawn) returned Tb hexokinase -15.9, G6PDH counter 17.8, PfGluPho inh 65.7*, HKDC1 inhibitor 2.8, Diaph inh CS 47.6 and PfGluPho conf 21.7.
`Cc1cc2ncn(/N=C/c3ccc(-c4ccccc4)o3)c2cc1C` gave Tb hexokinase -3.4, G6PDH counter 4.8, PfGluPho inh 73.0*, HKDC1 inhibitor 7.1, Diaph inh CS 1.2 and PfGluPho conf -23.0.
`COc1cc2c(cc1OC)C1=C(C#N)CCC(=NC(=O)c3ccco3)N1CC2` gave Tb hexokinase -17.3, G6PDH counter 4.3, PfGluPho inh 0.7, HKDC1 inhibitor -8.1 and Diaph inh CS -5.6.
`CC(=O)NCCc1c(C)n(Cc2ccccc2)c2ccccc12` gave PfGluPho inh -4.3 and HKDC1 inhibitor -6.5.
N#CC1=C2SCN(Cc3ccccc3)CN2C(=O)CC1c1ccccc1F (stereo not drawn) was read as Tb hexokinase -16.3, G6PDH counter 20.6, PfGluPho inh 61.0*, HKDC1 inhibitor 12.9, Diaph inh CS 35.8 and PfGluPho conf 26.4.
